Experimental data taken from ChEMBL document CHEMBL2413060, “Synthesis, biological evaluation and molecular docking studies of some pyrimidine derivatives” (2013).
≈ marks a conversion by molar mass, not a printed value.

Columns and labels:
Type in all cases: functional
Candida albicans [1] = assay: Antifungal activity against Candida albicans ATCC 2091 after 48 hrs by two-fold serial dilution method; conditions: ATCC 2091, 48 h
In short: (§1)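 Two-fold serial broth dilution in sterile nutrient broth at 500, 250, 125, 62.5, 31.25, 15.63, 7.82 and 3.91 µg/ml, with dimethylformamide ≤2.5%. Organisms were pre-grown 24 h in broth, and 0.1 ml inoculum was added per 5 ml tube. Tubes were incubated at 37°C, 24 h for bacteria and 48 h for fungi. MIC was taken as the lowest concentration giving no turbidity.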

Candida albicans [2] = assay: Antifungal activity against Candida albicans ATCC 2091 after 48 hrs by two-fold serial dilution method relative to clotrimazole
Candida albicans [3] = assay: Antifungal activity against Candida albicans ATCC 2091 assessed as diameter of inhibition zone at 1 mg/ml after 48 hrs by cup diffusion method (reference value: 22 mm); conditions: ATCC 2091, 48 h, read-out: DIZ
Shigella flexneri [4] = assay: Antibacterial activity against Shigella flexneri ATCC 15391 assessed as diameter of inhibition zone at 1 mg/ml after 24 hrs by cup diffusion method (reference value: 17 mm); conditions: ATCC 15391, 24 h, read-out: DIZ
Staphylococcus aureus = assay: Antibacterial activity against Staphylococcus aureus ATCC 6538P assessed as diameter of inhibition zone at 1 mg/ml after 24 hrs by cup diffusion method (reference value: 15 mm); conditions: read-out: DIZ
Pseudomonas aeruginosa [5] = assay: Antibacterial activity against Pseudomonas aeruginosa ATCC 9027 assessed as diameter of inhibition zone at 1 mg/ml after 24 hrs by cup diffusion method (reference value: 16 mm); conditions: ATCC 9027, 24 h, read-out: DIZ
T47D = assay: Cytotoxicity against human T47D cells assessed as growth inhibition at 10 uM; conditions: read-out: GI
In short: (§2)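 Single-dose screen on human tumour cell lines. Growth of treated cells is expressed as percent of untreated growth, plotted as a mean graph, and reported as percent growth inhibition.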

MDA-MB-435 = assay: Cytotoxicity against human MDA-MB-435 cells assessed as growth inhibition at 10 uM; conditions: read-out: GI; in short: as §2
BT-549 = assay: Cytotoxicity against human BT549 cells assessed as growth inhibition at 10 uM; conditions: read-out: GI
Hs-578T = assay: Cytotoxicity against human Hs578T cells assessed as growth inhibition at 10 uM; conditions: read-out: GI
PC-3 = assay: Cytotoxicity against human PC3 cells assessed as growth inhibition at 10 uM; conditions: read-out: GI; in short: as §2
MCF7 = assay: Cytotoxicity against human MCF7 cells assessed as growth inhibition at 10 uM; conditions: read-out: GI; in short: as §2
TK-10 = assay: Cytotoxicity against human TK10 cells assessed as growth inhibition at 10 uM; conditions: read-out: GI
In short: (§3)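 Single-dose screen in a sixty-cell human tumour line panel; percent growth of treated cells relative to untreated was read and reported as percentage growth inhibition, shown as a mean graph. Compounds meeting the threshold inhibition criteria went on to five-dose testing.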

UO-31 = assay: Cytotoxicity against human UO31 cells assessed as growth inhibition at 10 uM; conditions: read-out: GI; in short: as §3
SN12C = assay: Cytotoxicity against human SN12C cells assessed as growth inhibition at 10 uM; conditions: read-out: GI; in short: as §2
CAKI-1 = assay: Cytotoxicity against human Caki1 cells assessed as growth inhibition at 10 uM; conditions: read-out: GI
A498 = assay: Cytotoxicity against human A498 cells assessed as growth inhibition at 10 uM; conditions: read-out: GI
ACHN = assay: Cytotoxicity against human ACHN cells assessed as growth inhibition at 10 uM; conditions: read-out: GI
786-0 = assay: Cytotoxicity against human 786-0 cells assessed as growth inhibition at 10 uM; conditions: read-out: GI
SK-OV-3 = assay: Cytotoxicity against human SKOV3 cells assessed as growth inhibition at 10 uM; conditions: read-out: GI; in short: as §2
OVCAR-8 = assay: Cytotoxicity against human OVCAR8 cells assessed as growth inhibition at 10 uM; conditions: read-out: GI; in short: as §2
OVCAR-3 = assay: Cytotoxicity against human OVCAR3 cells assessed as growth inhibition at 10 uM; conditions: read-out: GI; in short: as §2
IGROV-1 = assay: Cytotoxicity against human IGROV1 cells assessed as growth inhibition at 10 uM; conditions: read-out: GI
UACC-62 = assay: Cytotoxicity against human UACC62 cells assessed as growth inhibition at 10 uM; conditions: read-out: GI; in short: as §3
UACC-257 = assay: Cytotoxicity against human UACC257 cells assessed as growth inhibition at 10 uM; conditions: read-out: GI; in short: as §3
SK-MEL-28 = assay: Cytotoxicity against human SK-MEL-28 cells assessed as growth inhibition at 10 uM; conditions: read-out: GI; in short: as §2
SK-MEL-2 = assay: Cytotoxicity against human SK-MEL-2 cells assessed as growth inhibition at 10 uM; conditions: read-out: GI; in short: as §2
M14 = assay: Cytotoxicity against human M14 cells assessed as growth inhibition at 10 uM; conditions: read-out: GI
Malme-3M = assay: Cytotoxicity against human MALME-3M cells assessed as growth inhibition at 10 uM; conditions: read-out: GI
SNB-75 = assay: Cytotoxicity against human SNB75 cells assessed as growth inhibition at 10 uM; conditions: read-out: GI; in short: as §2
SF-539 = assay: Cytotoxicity against human SF539 cells assessed as growth inhibition at 10 uM; conditions: read-out: GI; in short: as §2
SF-295 = assay: Cytotoxicity against human SF295 cells assessed as growth inhibition at 10 uM; conditions: read-out: GI; in short: as §2
HCT-116 = assay: Cytotoxicity against human HCT116 cells assessed as growth inhibition at 10 uM; conditions: read-out: GI
NCI-H460 = assay: Cytotoxicity against human NCI-H460 cells assessed as growth inhibition at 10 uM; conditions: read-out: GI; in short: as §2
NCI-H322M = assay: Cytotoxicity against human NCI-H322M cells assessed as growth inhibition at 10 uM; conditions: read-out: GI; in short: as §2
HOP-92 = assay: Cytotoxicity against human HOP92 cells assessed as growth inhibition at 10 uM; conditions: read-out: GI
HOP-62 = assay: Cytotoxicity against human HOP62 cells assessed as growth inhibition at 10 uM; conditions: read-out: GI
Shigella flexneri [6] = assay: Antibacterial activity against Shigella flexneri ATCC 15391 after 24 hrs by two-fold serial dilution method relative to ofloxacin
Shigella flexneri [7] = assay: Antibacterial activity against Shigella flexneri ATCC 15391 after 24 hrs by two-fold serial dilution method; conditions: ATCC 15391, 24 h; in short: as §1
NCI/ADR-RES = assay: Cytotoxicity against human NCI/ADR-RES cells assessed as growth inhibition at 10 uM; conditions: read-out: GI; in short: as §2
NCI-H23 = assay: Cytotoxicity against human NCI-H23 cells assessed as growth inhibition at 10 uM; conditions: read-out: GI; in short: as §2
Pseudomonas aeruginosa [8] = assay: Antibacterial activity against Pseudomonas aeruginosa ATCC 9027 after 24 hrs by two-fold serial dilution method; conditions: ATCC 9027, 24 h; in short: as §1
NCI-H522 = assay: Cytotoxicity against human NCI-H522 cells assessed as growth inhibition at 10 uM; conditions: read-out: GI; in short: as §2
[9] = Cytotoxicity against human EKVX cells assessed as growth inhibition at 10 uM; conditions: read-out: GI
SR = assay: Cytotoxicity against human SR cells assessed as growth inhibition at 10 uM; conditions: read-out: GI; in short: as §2

Structure (SMILES)	zone of inhibition at 1000 µg/mL (Candida albicans [3]) [mm]	zone of inhibition at 1000 µg/mL (Shigella flexneri [4]) [mm]	zone of inhibition at 1000 µg/mL (Staphylococcus aureus) [mm]	zone of inhibition at 1000 µg/mL (Pseudomonas aeruginosa [5]) [mm]	inhibition of growth at 10 µM (T47D) [%]	inhibition of growth at 10 µM (BT-549) [%]	inhibition of growth at 10 µM (Hs-578T) [%]	inhibition of growth at 10 µM (PC-3) [%]	inhibition of growth at 10 µM (MCF7) [%]	inhibition of growth at 10 µM (TK-10) [%]	inhibition of growth at 10 µM (A498) [%]	inhibition of growth at 10 µM (IGROV-1) [%]	inhibition of growth at 10 µM (UACC-62) [%]	inhibition of growth at 10 µM (SK-MEL-2) [%]	inhibition of growth at 10 µM (Malme-3M) [%]	inhibition of growth at 10 µM (SNB-75) [%]	inhibition of growth at 10 µM (SF-295) [%]	inhibition of growth at 10 µM (HOP-92) [%]	inhibition of growth at 10 µM (HOP-62) [%]	other results
N#Cc1c(-c2ccccc2)nc(SCC(O)CN2CCOCC2)nc1N1CCOCC1 (stereo not given)	24	18	15	16	74	70.5	93.8	43.5	95	59.2	103	130	57.1	92.7	76.9	105	56.4	69.3	52	MIC (Candida albicans [1]): 125 µg/mL (≈ 283 µM); Activity (Candida albicans [2]): 60%; inhibition of growth at 10 µM (MDA-MB-435): 47%; inhibition of growth at 10 µM (UO-31): 58.3%; inhibition of growth at 10 µM (SN12C): 42.2%; inhibition of growth at 10 µM (CAKI-1): 62.6%; inhibition of growth at 10 µM (ACHN): 45.6%; inhibition of growth at 10 µM (786-0): 61.9%; inhibition of growth at 10 µM (SK-OV-3): 58.9%; inhibition of growth at 10 µM (OVCAR-8): 66.6%; inhibition of growth at 10 µM (OVCAR-3): 64.6%; inhibition of growth at 10 µM (UACC-257): 82.9%; inhibition of growth at 10 µM (SK-MEL-28): 40.1%; inhibition of growth at 10 µM (M14): 40.1%; inhibition of growth at 10 µM (SF-539): 43.4%; inhibition of growth at 10 µM (HCT-116): 42.5%; inhibition of growth at 10 µM (NCI-H460): 66%; inhibition of growth at 10 µM (NCI-H322M): 47.7%
N#Cc1c(-c2ccco2)[nH]c(=S)[nH]c1=O	22	21	15	16											55.6	42.8				Activity (Shigella flexneri [6]): 60%; MIC (Shigella flexneri [7]): 125 µg/mL (≈ 570 µM); inhibition of growth at 10 µM (NCI/ADR-RES): 74.2%; inhibition of growth at 10 µM (NCI-H23): 78.6%
N#Cc1c(N2CCOCC2)nc(=S)[nH]c1-c1ccccc1	22	17	15	18	62.7	42.3	73.2	53	43.4	42.4	86.3	70.9	56.4	58.2	104	84.9	45.5	107	48.7	MIC (Pseudomonas aeruginosa [8]): 125 µg/mL (≈ 419 µM); inhibition of growth at 10 µM (NCI-H522): 40.4%; inhibition of growth at 10 µM [9]: 43.2%; inhibition of growth at 10 µM (SR): 46.9%
